Active and inactive are the calls of the source. No cut-off for these calls is given here.
Tests used:
HCT-116 [1] = experiment: Induction of apoptosis in p53-/- human HCT116 cells assessed as viable cells level at 4 uM incubated for 48 hrs by Annexin V-FITC/PI staining based cytometry (reference value: 96.2%); type: functional
Summary of the method: (§1)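 HCT116 p53-/- cells (Vogelstein line) in McCoy's 5A with 10% FBS, 37 °C, 5% CO2. Seeded at 5×10^5 in 6-well plates, treated with vehicle or 4 μM at 80% confluence. After treatment, trypsinised, washed twice in ice-cold PBS pH 7.4, and stained in binding buffer with Annexin V-FITC and PI for 15 min at room temperature in the dark. Read by flow cytometry.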

RKO = experiment: Cytotoxicity against human RKO cells assessed as reduction in cell viability incubated for 24 hrs by CCK8 assay; type: functional, cell-based
Summary of the method: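 Cells were seeded at 3×10^4 per well, grown 24 h, then exposed to increasing concentrations for 24 h. CCK-8 reagent was added for 1 h at 37 °C and absorbance was read at 450 nm. Cells were kept in McCoy's 5A with 10% FBS, and n=3.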

HCT-116 [2] = experiment: Induction of apoptosis in human HCT116 cells assessed as increase in cleaved PARP level pre-treated with 7.5 mM GSH for 6 hrs followed by 4 to 8 uM compound addition and further incubated for 24 hrs by Western blot method; type: functional, cell-based
HCT-116 [3] = experiment: Inhibition of colony formation of p53-/- human HCT116 cells at 4 to 16 uM incubated for 24 hrs by crystal violet staining based photography; type: functional, cell-based
Summary of the method: (§2)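 Cells (HCT116, RKO, HCT116 p53-/-, HCT116 Bax-/-) seeded at 300 per well in 12-well plates for 48 h, then treated 24 h. Drug medium replaced with fresh medium; about 10 days later colonies stained 15 min with crystal violet, photographed and counted. Run in triplicate.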

HCT-116 [4] = experiment: Induction of apoptosis in human HCT116 cells assessed as increase in cleaved PARP level pre-incubated with 20 uM pan-caspase inhibitor Z-VAD-FMK for 5 hrs followed by compound addition and further incubated for 48 hrs by Western blot method; type: functional, cell-based
Summary of the method: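 Cells were pretreated for 5 h with DMSO or 20 µM Z-VAD-FMK before compound exposure. Lysates were made in SDS buffer and quantified by BCA. Proteins were run on 10% SDS-PAGE, transferred to PVDF, and probed with cleaved PARP (1:1000) and GAPDH (1:5000) loading control, with ECL detection.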

HCT-116 [5] = experiment: Induction of apoptosis in Bax-/- human HCT116 cells assessed as early apoptotic cells level pre-incubated with 20 uM pan-caspase inhibitor Z-VAD-FMK for 5 hrs followed by compound addition and further incubated for 48 hrs by Annexin V-FITC/PI staining based cytometry (reference value: 6.8%); type: functional; design: scale not given: the % may be the effect or the level left
HCT-116 [6] = experiment: Induction of apoptosis in Bax-/- human HCT116 cells assessed as late apoptotic cells level at 4 uM incubated for 48 hrs by Annexin V-FITC/PI staining based cytometry (reference value: 0.2%); type: functional
Summary of the method: (§3)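 Cells were plated at 5×10^5 per well and treated once 80% confluent. After trypsinisation and two washes in ice-cold PBS (pH 7.4), cells were stained with Annexin V-FITC and PI for 15 min at room temperature in the dark. Analysis was by flow cytometry. The legend gives vehicle or 4 µM for the p53-/- and Bax-/- lines.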

HCT-116 [7] = experiment: Induction of apoptosis in Bax-/- human HCT116 cells assessed as increase in cleaved PARP level incubated for 48 hrs by Western blot method; type: functional, cell-based
Summary of the method: (§4)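 Lysates were made in SDS buffer (2% SDS, 50 mM Tris-HCl pH 6.8) and quantified by BCA. Equal protein was run on 10% SDS-PAGE and transferred to PVDF. Membranes were blocked in 5% milk, probed overnight at 4 °C for cleaved PARP (1:1000) with GAPDH (1:5000), and detected with HRP secondary antibody and ECL.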

HCT-116 [8] = experiment: Induction of apoptosis in Bax-/- human HCT116 cells assessed as early apoptotic cells level incubated for 48 hrs by Annexin V-FITC/PI staining based cytometry (reference value: 6.8%); type: functional; summary of the method: as §3
HCT-116 [9] = experiment: Inhibition of colony formation of human HCT116 cells incubated for 24 hrs by crystal violet staining based photography; type: functional, cell-based; summary of the method: as §2
HCT-116 [10] = experiment: Induction of apoptosis in human HCT116 cells assessed as subG1 phase cells level at 4 uM incubated for 24 hrs by […]PI staining based cytometry (reference value: 1%); type: functional
Summary of the method: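 Cells were treated for 24 h, then fixed in 75% ethanol at -20 °C overnight. RNA was digested with 0.2 mg/mL RNase A for 30 min at 37 °C. Cells were stained with 50 µg/mL PI for 30 min in the dark, and DNA content was read by flow cytometry.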

HCT-116 [11] = experiment: Induction of apoptosis in p53-/- human HCT116 cells assessed as increase in cleaved PARP level at 4 to 16 uM by Western blot method; type: functional, cell-based; summary of the method: as §4
MCF7 = experiment: Cytotoxicity against human MCF7 cells assessed as reduction in cell viability incubated for 24 hrs by MTT assay; type: functional, cell-based; details: MCF7, 24 h
Summary of the method: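 Cells were kept in McCoy's 5A with 10% fetal bovine serum, streptomycin and 100 units·mL⁻¹ penicillin at 37 °C under 5% CO₂/95% air. Viability was read by MTT optical density. IC50 is the concentration that lowers optical density by 50% relative to untreated cells. Values are means with SD of at least three independent determinations.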

HCT-116 [12] = experiment: Induction of apoptosis in p53-/- human HCT116 cells assessed as late apoptotic cells level at 4 uM incubated for 48 hrs by Annexin V-FITC/PI staining based cytometry (reference value: 0.1%); type: functional; summary of the method: as §1
HCT-116 [13] = experiment: Induction of apoptosis in human HCT116 cells assessed as late apoptotic cells level at 4 uM incubated for 24 hrs by Annexin V-FITC/PI staining based cytometry (reference value: 0.5%); type: functional
HCT-116 [14] = experiment: Induction of apoptosis in Bax-/- human HCT116 cells assessed as viable cells level incubated for 48 hrs by Annexin V-FITC/PI staining based cytometry (reference value: 92.9%); type: functional; summary of the method: as §3
HCT-116 [15] = experiment: Induction of apoptosis in human HCT116 cells assessed as necrotic cells level pre-incubated with 20 uM pan-caspase inhibitor Z-VAD-FMK for 5 hrs followed by compound addition and further incubated for 48 hrs by Annexin V-FITC/PI staining based cytometry (reference value: 0.2%); type: functional; design: scale not given: the % may be the effect or the level left
HCT-116 [16] = experiment: Induction of apoptosis in human HCT116 cells assessed as increase in cleaved PARP level at 2 uM incubated for 24 hrs by Western blot method; type: functional, cell-based; summary of the method: as §4
HCT-116 [17] = experiment: Inhibition of colony formation of Bax-/- human HCT116 cells at 4 to 16 uM incubated for 24 hrs by crystal violet staining based photography; type: functional, cell-based; summary of the method: as §2
HCT-116 [18] = experiment: Inhibition of colony formation of human HCT116 cells pre-treated with 7.5 mM L-NAC for 2 hrs followed by 16 to 32 uM compound addition and further incubated for 24 hrs and measured after 10 days post dose in fresh medium by crystal violet staining based photography; type: functional, cell-based
Summary of the method: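 HCT116 seeded at about 300 per well in 12-well plates and grown 2 h. Pre-treated 2 h with H2O, 7.5 mM L-NAC or GSH, then exposed to compound for 24 h. Colonies grown 10 days in fresh medium, stained with crystal violet and counted. Triplicate wells.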

In the case of `CCN(CC)CCCNC(=O)c1cn(CCCc2ccccc2)c2cc(Cl)ccc2c1=O.Cl`, the Activity (HCT-116 [1]) is reported as 72.1%, the IC50 (RKO) is reported as 4.87 µM and the “growth inhibition (GI)” value (RKO) is reported as “Dose-dependent effect”. For the same compound, the Activity (HCT-116 [2]) was “inactive”, the inhibition (HCT-116 [3]) was “Active” and the Activity (HCT-116 [4]) was “inactive”. For the same compound, the Activity (HCT-116 [5]) was 10.2%, the Activity (HCT-116 [6]) was 0.8% and the Activity (HCT-116 [7]) was “Active”. The Activity (HCT-116 [8]) was 33%, the inhibition (HCT-116 [9]) was “Dose-dependent effect” and the Activity (HCT-116 [10]) was 14.2%. The Activity (HCT-116 [11]) was “Active”, the IC50 (MCF7) was 5.02 µM and the Activity (HCT-116 [12]) was 1.3%. For the same compound, the Activity (HCT-116 [13]) was 4.8%, the Activity (HCT-116 [14]) was 65.1% and the Activity (HCT-116 [15]) was 3.5%. For the same compound, the Activity (HCT-116 [16]) was “Active”, the inhibition (HCT-116 [17]) was “Active” and the inhibition (HCT-116 [18]) was “inactive”.
